Reference: ChEMBL document CHEMBL1125286, “Zatosetron, a potent, selective, and long-acting 5HT3 receptor antagonist: synthesis and structure-activity relationships” (J Med Chem, 1992)

Tests used:
[1] = molecular target: T1, Serotonin 3 (5-HT3) receptor (Rattus norvegicus) (UniProt P35563+Q9JJ16); experiment: 5-hydroxytryptamine 3 receptor antagonistic activity measured by inhibition of 5-HT-induced bradycardia (iv administration 10 ug/kg dose in urethane-anesthetized rats); assay type: functional, organism-based
Outline: (§1)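 Urethane-anesthetized rats. First 5HT challenge 30 μg/kg iv gives a transient bradycardia. Once heart rate is back at steady state (≤5 min), test compound or saline goes in via the femoral vein. 5HT 30 μg/kg iv is repeated 15 min later. % inhibition is the difference between first and second bradycardia at peak, each animal its own control. Means ± SEM, groups of 3–16 rats.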

[2] = molecular target: T1, Serotonin 3 (5-HT3) receptor (Rattus norvegicus); experiment: 5-hydroxytryptamine 3 receptor antagonistic activity was measured by the inhibition of 5H+ T-induced bradycardia after iv administration of 3 ug/kg dose in urethane-anesthetized rats; assay type: functional, organism-based
Outline: (§2)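 Urethane-anesthetized rats; antagonist or saline given iv via femoral vein after heart rate settled (≤5 min) from an initial 5HT challenge (30 µg/kg iv). 5HT was given again 15 min later. Peak bradycardia measured, each rat its own control; % inhibition = difference between first and second responses. Groups of 3–16 rats, means ± SEM.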

[3] = molecular target: T1, Serotonin 3 (5-HT3) receptor (Rattus norvegicus); experiment: Compound was tested for the inhibition of 5-HT-induced bradycardia after peroral administration of 300 ug/kg dose in urethane-anesthetized rats; assay type: functional, organism-based
Outline: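 Fasted rats dosed by gavage (5 mL/kg) with compound or distilled-water vehicle. Urethane anesthesia and surgical preparation 15–20 min before challenge. 5HT 0.03 mg/kg iv given 1 h after dosing. Peak bradycardia is compared with vehicle-treated controls. Means ± SEM, groups of 3–11 rats.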

[4] = molecular target: T1, Serotonin 3 (5-HT3) receptor (Rattus norvegicus); experiment: Compound was tested for the inhibition of 5-HT-induced bradycardia after intravenous administration of 0.3 ug/kg dose in urethane-anesthetized rats; assay type: functional, organism-based; outline: as §2
[5] = molecular target: T1, Serotonin 3 (5-HT3) receptor (Rattus norvegicus); experiment: Compound was tested for the inhibition of 5-HT-induced bradycardia after peroral administration of 1000 ug/kg dose in urethane-anesthetized rats; assay type: functional, organism-based
Outline: (§3)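 Fasted rats gavaged (5 mL/kg) with antagonist or vehicle (distilled water). Urethane anesthesia and surgical preparation followed, 15–20 min before 5HT challenge. 5HT 30 µg/kg iv given 1 h after dosing, with vehicle-treated rats as controls. Peak % inhibition of bradycardia in groups of 3–11, means ± SEM.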

[6] = molecular target: T1, Serotonin 3 (5-HT3) receptor (Rattus norvegicus); experiment: Compound was tested for the inhibition of 5-HT-induced bradycardia after peroral administration of 30 ug/kg dose in urethane-anesthetized rats; assay type: functional, organism-based; outline: as §3
[7] = molecular target: T1, Serotonin 3 (5-HT3) receptor (Rattus norvegicus); experiment: Compound was tested for the inhibition of 5-HT-induced bradycardia after peroral administration of 100 ug/kg dose in urethane-anesthetized rats; assay type: functional, organism-based; outline: as §3
[8] = molecular target: T1, Serotonin 3 (5-HT3) receptor (Rattus norvegicus); experiment: Compound was tested for the inhibition of 5-HT-induced bradycardia after intravenous administration of 1 ug/kg dose in urethane-anesthetized rats; assay type: functional, organism-based; outline: as §2
[9] = molecular target: T1, Serotonin 3 (5-HT3) receptor (Rattus norvegicus); experiment: Compound was tested for the inhibition of 5-HT-induced bradycardia after peroral administration of 0.1 mg/kg at 3 hours in urethane-anesthetized rats; assay type: functional, organism-based; parameters: dose 0.1 mg/kg; conditions: at 0.1 mg/kg
Outline: (§4)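 Duration study: antagonist or vehicle gavaged to conscious fasted rats (5 mL/kg). Rats were urethane-anesthetized and surgically prepared, then challenged with 5HT 0.03 mg/kg iv at the stated time after dosing. Vehicle-treated rats served as controls. Peak inhibition of bradycardia recorded in groups of 3–11, means ± SEM.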

[10] = molecular target: T1, Serotonin 3 (5-HT3) receptor (Rattus norvegicus); experiment: Compound was tested for the inhibition of 5-HT-induced bradycardia after peroral administration of 0.1 mg/kg at 6 hours in urethane-anesthetized rats; assay type: functional, organism-based; parameters: dose 0.1 mg/kg; conditions: at 0.1 mg/kg; outline: as §4
[11] = molecular target: T1, Serotonin 3 (5-HT3) receptor (Rattus norvegicus); experiment: Inhibition of 5-HT-induced bradycardia by 5-hydroxytryptamine 3+; assay type: functional
[12] = molecular target: T1, Serotonin 3 (5-HT3) receptor (Rattus norvegicus); experiment: Compound was tested for the inhibition of 5-HT-induced bradycardia after peroral administration of 0.1 mg/kg at 16 hours in urethane-anesthetized rats; assay type: functional, organism-based; parameters: dose 0.1 mg/kg; conditions: at 0.1 mg/kg; outline: as §4
[13] = tested on: Serotonin 3 receptor (Cavia porcellus); experiment: In vitro binding affinity was measured for 5-hydroxytryptamine 3 receptor in the guinea pig ileum.
[14] = molecular target: T1, Serotonin 3 (5-HT3) receptor (Rattus norvegicus); experiment: Compound was tested for the inhibition of 5-HT-induced bradycardia after peroral administration of 0.1 mg/kg at 1 hour in urethane-anesthetized rats; assay type: functional, organism-based; parameters: dose 0.1 mg/kg; conditions: at 0.1 mg/kg; outline: as §4
[15] = molecular target: T1, Serotonin 3 (5-HT3) receptor (Rattus norvegicus); experiment: Compound was tested for the inhibition of 5-HT-induced bradycardia after peroral administration of 0.1 mg/kg at 0.5 hours in urethane-anesthetized rats; assay type: functional, organism-based; parameters: dose 0.1 mg/kg; conditions: at 0.1 mg/kg; outline: as §4
[16] = molecular target: T1, Serotonin 3 (5-HT3) receptor (Rattus norvegicus); experiment: Compound was tested for the inhibition of 5-HT-induced bradycardia after peroral administration in urethane-anesthetized rats
[17] = molecular target: T1, Serotonin 3 (5-HT3) receptor (Rattus norvegicus); experiment: 5-hydroxytryptamine 3 receptor antagonistic activity as inhibition of 5-HT-induced bradycardia after iv administration of 100 ug/kg dose in urethane-anesthetized rats; assay type: functional, organism-based; outline: as §1
[18] = molecular target: T1, Serotonin 3 (5-HT3) receptor (Rattus norvegicus); experiment: 5-hydroxytryptamine 3 receptor antagonistic activity was measured by the inhibition of 5H+ T-induced bradycardia after iv administration of 1000 ug/kg dose in urethane-anesthetized rats; assay type: functional, organism-based; outline: as §1
[19] = molecular target: T1, Serotonin 3 (5-HT3) receptor (Rattus norvegicus); experiment: Compound was tested for the inhibition of 5-HT-induced bradycardia after intravenous administration of 30 ug/kg dose in urethane-anesthetized rats; assay type: functional, organism-based; outline: as §1
[20] = molecular target: T1, Serotonin 3 (5-HT3) receptor (Rattus norvegicus); experiment: Compound was tested for the inhibition of 5-HT-induced bradycardia after peroral administration of 0.3 mg/kg at 6 hours in urethane-anesthetized rats; assay type: functional, organism-based; parameters: dose 0.3 mg/kg; conditions: at 0.3 mg/kg
Outline: (§5)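 Duration study. Antagonist or vehicle is given by oral gavage to conscious rats. Rats are then urethane-anesthetized, surgically prepared and challenged with 5HT 0.03 mg/kg iv at the stated time after dosing. Peak inhibition of bradycardia is measured against vehicle-treated controls. Means ± SEM, groups of 3–11 rats.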

[21] = molecular target: T1, Serotonin 3 (5-HT3) receptor (Rattus norvegicus); experiment: Compound was tested for the inhibition of 5-HT-induced bradycardia after peroral administration of 0.3 mg/kg at 3 hours in urethane-anesthetized rats; assay type: functional, organism-based; parameters: dose 0.3 mg/kg; conditions: at 0.3 mg/kg; outline: as §5
[22] = molecular target: T1, Serotonin 3 (5-HT3) receptor (Rattus norvegicus); experiment: Compound was tested for the inhibition of 5-HT-induced bradycardia after peroral administration of 0.3 mg/kg at 0.5 hours in urethane-anesthetized rats; assay type: functional, organism-based; parameters: dose 0.3 mg/kg; conditions: at 0.3 mg/kg; outline: as §5
[23] = molecular target: T1, Serotonin 3 (5-HT3) receptor (Rattus norvegicus); experiment: Compound was tested for the inhibition of 5-HT-induced bradycardia after peroral administration of 10 ug/kg dose in urethane-anesthetized rats; assay type: functional, organism-based; outline: as §3
[24] = molecular target: T1, Serotonin 3 (5-HT3) receptor (Rattus norvegicus); experiment: Compound was tested for the inhibition of 5-HT-induced bradycardia after peroral administration of 0.3 mg/kg at 1 hour in urethane-anesthetized rats; assay type: functional, organism-based; parameters: dose 0.3 mg/kg; conditions: at 0.3 mg/kg; outline: as §5
[25] = molecular target: T1, Serotonin 3 (5-HT3) receptor (Rattus norvegicus); experiment: Compound was tested for the inhibition of 5-HT-induced bradycardia after peroral administration of 0.03 mg/kg dose in urethane-anesthetized rats at 3 hour; assay type: functional, organism-based; parameters: dose 0.03 mg/kg; outline: as §4
[26] = molecular target: T1, Serotonin 3 (5-HT3) receptor (Rattus norvegicus); experiment: Compound was tested for the inhibition of 5-HT-induced bradycardia after peroral administration of 0.03 mg/kg dose in urethane-anesthetized rats at 16 hour; assay type: functional, organism-based; parameters: dose 0.03 mg/kg; outline: as §4
[27] = molecular target: T1, Serotonin 3 (5-HT3) receptor (Rattus norvegicus); experiment: Compound was tested for the inhibition of 5-HT-induced bradycardia after peroral administration of 0.03 mg/kg dose in urethane-anesthetized rats at 1 hour; assay type: functional, organism-based; parameters: dose 0.03 mg/kg; outline: as §4
[28] = molecular target: T1, Serotonin 3 (5-HT3) receptor (Rattus norvegicus); experiment: Compound was tested for the inhibition of 5-HT-induced bradycardia after peroral administration of 0.03 mg/kg dose in urethane-anesthetized rats at 0.05 hour; assay type: functional, organism-based; parameters: dose 0.03 mg/kg; conditions: in the assay text read “0.5 hour” for “0.05 hour”; outline: as §4
[29] = molecular target: T1, Serotonin 3 (5-HT3) receptor (Rattus norvegicus); experiment: Compound was tested for the inhibition of 5-HT-induced bradycardia after peroral administration of 3 ug/kg dose in urethane-anesthetized rats; assay type: functional, organism-based; outline: as §3
[30] = molecular target: T1, Serotonin 3 (5-HT3) receptor (Rattus norvegicus); experiment: Compound was tested for the inhibition of 5-HT-induced bradycardia after peroral administration of 0.03 mg/kg dose in urethane-anesthetized rats at 6 hour; assay type: functional, organism-based; parameters: dose 0.03 mg/kg; outline: as §4
[31] = molecular target: T1, Serotonin 3 (5-HT3) receptor (Rattus norvegicus); experiment: 5-hydroxytryptamine 3 receptor antagonistic activity was measured by the inhibition of 5-HT-induced bradycardia after iv administration of 1000 ug/kg dose in urethane-anesthetized rats; assay type: functional, organism-based; outline: as §1

## Cc1cc2cccc(C(=O)OC3CC4CCC(C3)N4C)c2o1 (stereo not drawn)
[1]
  inhibition: 7.3%

## CN1C2CCC1CC(NC(=O)c1cccc3c1OC(C)(C)C3)C2 (stereo not drawn)
[2]
  inhibition: 13.7%
[1]
  inhibition: 47.5%

## COc1cc2c(c(C(=O)OC3CC4CCC(C3)N4C)c1)OC(C)C2 (stereo not drawn)
[1]
  inhibition: 4.1%

## CC1Cc2cc(Cl)cc(C(=O)NC3CC4CCC(C3)N4C)c2O1 (stereo not drawn)
[3]
  inhibition: 89.7%
[4]
  inhibition: 11%
[2]
  inhibition: 79.8%
[5]
  inhibition: 94.6%
[6]
  inhibition: 21.9%
[1]
  inhibition: 80%
[7]
  inhibition: 74.6%
[8]
  inhibition: 58.1%
[9]
  inhibition: 75.2%
[10]
  inhibition: 71.4%
[11]
  ED50: 1 µg/kg
[12]
  inhibition: 0%
[13]
  -Log KB: 8.27
[14]
  inhibition: 74.6%
[15]
  inhibition: 87%
[16]
  ED50: 63 µg/kg

## Cc1cc2c(c(C(=O)OC3CC4CCC(C3)N4C)c1)OCC2 (stereo not drawn)
[1]
  inhibition: 28.8%
[17]
  inhibition: 67.2%

## CN1[C@@H]2CC[C@H]1C[C@H](OC(=O)c1ccccc1)C2
[18]
  inhibition: 88.1%

## CC1Oc2c(C(=O)OC3CC4CCC(C3)N4C)cccc2C1C (stereo in doubt; 26)
[2]
  inhibition: 1.8%
[1]
  inhibition: 29.9%
[19]
  inhibition: 78.7%

## CN1[C@@H]2CC[C@H]1C[C@@H](OC(=O)c1c[nH]c3ccccc13)C2
[20]
  inhibition: 17.4%
[21]
  inhibition: 65.2%
[2]
  inhibition: 54.2%
[5]
  inhibition: 85%
[22]
  inhibition: 86.6%
[7]
  inhibition: 39.8%
[8]
  inhibition: 20.1%
[17]
  inhibition: 70.6%
[23]
  inhibition: 0.1%
[11]
  ED50: 3.1 µg/kg
[24]
  inhibition: 77.4%
[16]
  ED50: 127 µg/kg

## CN1[C@@H]2CC[C@H]1C[C@@H](NC(=O)c1cc(Cl)cc3c1OC(C)(C)C3)C2 (stereo in doubt)
[25]
  inhibition: 61.1%
[4]
  inhibition: 10.8%
[2]
  inhibition: 84.4%
[26]
  inhibition: 0%
[6]
  inhibition: 77.6%
[8]
  inhibition: 66.2%
[27]
  inhibition: 77.6%
[23]
  inhibition: 57.1%
[28]
  inhibition: 86.4%
[11]
  ED50: 0.9 µg/kg
[13]
  -Log KB: 8.78
[29]
  inhibition: 19.1%
[30]
  inhibition: 81.4%
[16]
  ED50: 9.2 µg/kg

## CN1C2CCC1CC(OC(=O)c1ccccc1-c1ccccc1)C2 (stereo not drawn)
[31]
  inhibition: 47.3%

## CN1C2CCC1CC(NC(=O)c1ccc3c(c1)CC(C)(C)O3)C2 (stereo not drawn)
[1]
  inhibition: 16.7%

## CN1C2CCC1CC(OC(=O)c1ccc3c(c1)oc1ccccc13)C2 (stereo not drawn)
[18]
  inhibition: 1.5%

## COc1cc2c(c(C(=O)NC3CC4CCC(C3)N4C)c1)OC(C)C2 (stereo not drawn)
[1]
  inhibition: 28.9%

## CC1Oc2c(C(=O)OC3CC4CCC(C3)N4C)cccc2C1C (stereo in doubt; 27)
[2]
  inhibition: 35.6%
[1]
  inhibition: 32.7%
[19]
  inhibition: 47.3%

## Cc1coc2c(C(=O)OC3CC4CCC(C3)N4C)cccc12 (stereo not drawn)
[1]
  inhibition: 7.7%

## CN1C2CCC1CC(NC(=O)c1c(Cl)ccc3c1OC(C)(C)C3)C2 (stereo not drawn)
[1]
  inhibition: 0.8%

## CN1C2CCC1CC(NC(=O)c1ccc(Cl)c3c1OC(C)(C)C3)C2 (stereo not drawn)
[1]
  inhibition: 1.9%

## CN1C2CCC1CC(NC(=O)c1cccc3c1CC(C)(C)O3)C2 (stereo not drawn)
[1]
  inhibition: 2.1%
